The values below come from ChEMBL document CHEMBL4007441, “Novel Design of Heptad Amphiphiles To Enhance Cell Selectivity, Salt Resistance, Antibiofilm Properties and Their Membrane-Disruptive Mechanism” (J Med Chem, 2017).

In data set [1] the test system is Pseudomonas aeruginosa. Nature of the data set: Antibacterial activity against Pseudomonas aeruginosa ATCC 27853 after 18 hrs in presence of NaCl by broth microdilution method. In kind it is functional. Particulars: ATCC 27853, 18 h. Put shortly: (§1)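 Broth microdilution MIC against ATCC 27853 in Mueller-Hinton broth with added salt at final concentrations: NaCl 150 mM, KCl 4.5 mM, NH4Cl 6 µM, ZnCl2 8 µM, FeCl3 4 µM. Inoculum about 1 × 10^6 CFU/mL from exponential phase, mixed 1:1 with two-fold peptide dilutions. MIC read as no visible turbidity after 18 h at 37 °C.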
(In general: Broth dilution looks for growth in wells or tubes with falling amounts of substance.)

Data set [2] deals with Pseudomonas aeruginosa. Nature of the data set: Antibacterial activity against Pseudomonas aeruginosa CICC 21625 after 18 hrs by broth microdilution method. In kind it is functional. Particulars: CICC 21625, 18 h. Put shortly:
(§2)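 Broth microdilution in Mueller-Hinton broth. Exponential-phase bacteria (37 °C, 220 rpm shaking) were diluted to about 1 × 10^6 CFU/mL and mixed 1:1 with two-fold serial peptide dilutions. MIC is the lowest concentration with no visible turbidity after 18 h at 37 °C. Controls were uninoculated MHB and untreated culture. Run at least three times, two replicates each.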

Data set [3] relates to Pseudomonas aeruginosa. Description: Antibacterial activity against Pseudomonas aeruginosa ATCC 27853 after 18 hrs by broth microdilution method. The format is functional. Particulars: ATCC 27853, 18 h. The method, boiled down: as §2
Data set [4] has as its system RAW264.7. Nature of the data set: Inhibition of LPS-induced NO production in mouse RAW264.7 cells at 10 mg/L after 18 hrs by Griess assay. The format is functional, cell-based. Put shortly: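 RAW264.7 cells (5 × 10^5/well) were stimulated with LPS at 100 ng/mL, with or without peptide at 10 mg/L, for 18 h at 37 °C. Nitrite in the medium was measured with Griess reagent at 540 nm against a NaNO2 standard curve. Three independent experiments.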
For orientation: The Griess reaction detects nitrite, a stable product of nitric oxide.

The test system of data set [5] is Pseudomonas aeruginosa. Nature of the data set: Antibacterial activity against Pseudomonas aeruginosa CICC 21630 after 18 hrs by broth microdilution method. The format is functional. Particulars: CICC 21630, 18 h. Put shortly: as §2
Data set [6] has as its system Pseudomonas aeruginosa. Nature of the data set: Antibacterial activity against Pseudomonas aeruginosa 26305 clinical isolate after 18 hrs by broth microdilution method. In kind it is functional. Particulars: Pseudomonas aeruginosa, 26305, 18 h.
Data set [7] has as its system RAW264.7. Description: Downregulation of LPS-induced TNF-alpha mRNA expression in mouse RAW264.7 cells at 10 mg/L after 18 hrs by real-time PCR analysis. In kind it is functional, cell-based. Put shortly:
(§3)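 qRT-PCR: RAW264.7 cells were stimulated with LPS (100 ng/mL) with or without peptide at 10 mg/L for 18 h at 37 °C. Total RNA was taken up with TRIzol. Transcript levels were normalized to GAPDH and expressed as fold change versus untreated cells. Three experiments, triplicates each.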

For data set [8], the system named is RAW264.7. Description: Cytotoxicity in mouse RAW264.7 cells after 24 hrs by MTT assay. In kind it is cell-based. Particulars: raw264.7, 24 h. For orientation: Tetrazolium dyes change colour on reduction, which living cells bring about.
Data set [9] has as its system RAW264.7. Description: Inhibition of LPS-induced IkappaB-alpha protein degradation in mouse RAW264.7 cells at 10 mg/L after 18 hrs by Western blot analysis. In kind it is functional, cell-based. The method, boiled down:
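Western blot of RAW264.7 lysates after 18 h with LPS at 100 ng/mL, with or without peptide at 10 mg/L. Lysates were run on 8% or 12% SDS-PAGE, transferred to PVDF and blocked in 5% milk/TBST. Primary antibodies were applied at 4 °C overnight, then HRP secondary and ECL detection. β-actin was the loading control.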

Data set [10] concerns RAW264.7. Description: Downregulation of LPS-induced IL-6 mRNA expression in mouse RAW264.7 cells at 10 mg/L after 18 hrs by real-time PCR analysis. The format is functional, cell-based. Put shortly:
as §3

In data set [11] the test system is Pseudomonas aeruginosa. Description: Antibacterial activity against ceftazidime-resistant Pseudomonas aeruginosa 11431 after 18 hrs by broth microdilution method. The format is functional. Particulars: Pseudomonas aeruginosa, 11431, 18 h. Put shortly:
as §2

Data set [12] has as its system Pseudomonas aeruginosa. Nature of the data set: Antibacterial activity against gentamicin-resistant Pseudomonas aeruginosa 11421 after 18 hrs by broth microdilution method. The format is functional. Particulars: Pseudomonas aeruginosa, 11421, 18 h. The method, boiled down:
(§4)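 Broth microdilution in Mueller-Hinton broth. Exponential-phase bacteria (37 °C, 220 rpm shaking) were diluted to about 1 × 10^6 CFU/mL and mixed 1:1 with two-fold serial peptide dilutions. Controls were uninoculated MHB and untreated culture. Run at least three times, two replicates each.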

The test system of data set [13] is Escherichia coli. Description: microbe, parasite or virus in culture. Particulars: ATCC 25922, 18 h.
Data set [14] has as its system Pseudomonas aeruginosa. Nature of the data set: Antibiofilm activity in Pseudomonas aeruginosa ATCC 27853 assessed as reduction in biomass after 24 hrs by crystal violet staining-based method. In kind it is functional. Put shortly: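 Overnight culture was diluted 1:100 and grown 24 h at 37 °C to form biofilms. Loose cells were removed and fresh broth added with peptide at 1×, 4× or 8× MIC for another 24 h. Biofilms were stained with 0.1% crystal violet for 10 min, washed, and dye extracted in 95% ethanol before reading absorbance. Results are % of untreated biofilm; three repeats in duplicate, mean ± SD.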

In data set [15] the test system is Pseudomonas aeruginosa. Nature of the data set: Antibacterial activity against Pseudomonas aeruginosa 21328 clinical isolate after 18 hrs by broth microdilution method. Particulars: Pseudomonas aeruginosa, 21328, 18 h. In kind it is functional.
Data set [16] has as its system Pseudomonas aeruginosa. Description: Antibacterial activity against Pseudomonas aeruginosa CICC 10419 after 18 hrs by broth microdilution method. Particulars: CICC 10419, 18 h. The format is functional. The method, boiled down:
as §2

Data set [17] has as its system Pseudomonas aeruginosa. Description: Antibacterial activity against Pseudomonas aeruginosa ATCC 27853 after 18 hrs in presence of KCl by broth microdilution method. The format is functional. Particulars: ATCC 27853, 18 h. The method, boiled down: as §1
The test system of data set [18] is RAW264.7. Nature of the data set: Downregulation of LPS-induced TNF-alpha level in mouse RAW264.7 cells at 10 mg/L after 18 hrs by ELISA. The format is functional, cell-based. Put shortly: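 ELISA of secreted TNF-α in culture medium of RAW264.7 cells treated 18 h with LPS 100 ng/mL alone or with peptide at 10 mg/L. Samples were run in duplicate; release was normalized to untreated controls.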

The test system of data set [19] is Pseudomonas aeruginosa. Description: Antibacterial activity against Pseudomonas aeruginosa 25349 clinical isolate after 18 hrs by broth microdilution method. The format is functional. Particulars: Pseudomonas aeruginosa, 25349, 18 h.
Data set [20] deals with Lipopolysaccharide (LPS). Nature of the data set: Inhibition of BODIPY-TR-cadaverine binding to Pseudomonas aeruginosa 10 LPS by fluorescence spectrophotometric analysis.
For data set [21], the system named is Pseudomonas aeruginosa. Nature of the data set: Antibacterial activity against ciprofloxacin-resistant Pseudomonas aeruginosa 11411 after 18 hrs by broth microdilution method. In kind it is functional. Particulars: Pseudomonas aeruginosa, 11411, 18 h. The method, boiled down:
as §4

The subject of data set [22] is Pseudomonas aeruginosa. Description: Antibacterial activity against Pseudomonas aeruginosa ATCC 27853 after 18 hrs in presence of FeCl3 by broth microdilution method. In kind it is functional. Particulars: ATCC 27853, 18 h. The method, boiled down:
as §1

In data set [23] the test system is Pseudomonas aeruginosa. Description: Antibacterial activity against Pseudomonas aeruginosa ATCC 27853 after 18 hrs in presence of MgCl2 by broth microdilution method. Particulars: ATCC 27853, 18 h. The format is functional. The method, boiled down:
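Broth microdilution MIC in MHB against the reference strain. About 1 × 10^6 CFU/mL exponential-phase inoculum mixed 1:1 with two-fold peptide dilutions in medium containing 1 mM MgCl2 (final). Lowest concentration with no visible turbidity after 18 h at 37 °C.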

The subject of data set [24] is Pseudomonas aeruginosa. Description: Drug uptake in Pseudomonas aeruginosa ATCC 27853 treated with FITC-labeled compound at MIC after 30 mins by confocal fluorescence microscopy. In kind it is ADME. Particulars: 0.5 h. Put shortly:
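Cells were pelleted at 5,000 g for 5 min, washed three times in PBS, smeared and imaged by confocal microscopy with 488 nm excitation.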

Activity calls are given as the source filed them. The rule behind the calls is not given here.

On to H-LRRLRRRWWRRRLRRL-NH2, for which the MIC in [1] came to 16 µg/mL; in data set [2] it was 16 µg/mL; in data set [3], 8 µg/mL; in [5], 8 µg/mL; in data set [6] it was 8 µg/mL; in [11], 16 µg/mL. The MIC in [12] is 16 µg/mL; in [13], 16 µg/mL; in [15], 32 µg/mL; in data set [16], 16 µg/mL; in data set [17], 8 µg/mL; in data set [19], 16 µg/mL. Moreover, the values for the MIC in data set [21], in data set [22] and in [23] were 8 µg/mL, 8 µg/mL and 32 µg/mL, respectively. Besides, the inhibition result in data set [4] and in data set [9] was “Active” in each case. Also, the outcome in data set [7], in [10] and in data set [18] was Active. The CC10 in [8] stood at 128 µg/mL. Besides, the Activity entry in data set [14] and in data set [20] was “Dose-dependent effect” in each case. Also, the Drug uptake entry in [24] was “Active”.
Regarding H-LRRLRRRWWWRRRLRRL-NH2, the MIC in [1] is 8 µg/mL; in data set [2] it was 8 µg/mL; in data set [3] it was 4 µg/mL; in data set [5], 4 µg/mL; in data set [6], 4 µg/mL; in data set [11], 4 µg/mL. The MIC was found to be 8 µg/mL in [12]; 4 µg/mL in data set [13]; 4 µg/mL in data set [15]; 8 µg/mL in data set [16]; 4 µg/mL in [17]; 4 µg/mL in data set [19]. The MIC in data set [21] was 4 µg/mL; in data set [22], 4 µg/mL; in data set [23], 16 µg/mL. The inhibition entry in data set [4] and in data set [9] was “Active” in each case. Besides, the result in data set [7], in data set [10] and in data set [18] was Active. The substance further returned a CC10 in [8] of 256 µg/mL. The Activity entry in [14] and in data set [20] was “Dose-dependent effect” in each case. Also, the Drug uptake result in data set [24] is reported as “Active”.
